# Results as given in ChEMBL document CHEMBL1143366, “Synthesis and antitumor activity of novel enediyne-linked pyrrolo[2,1-c][1,4]benzodiazepine hybrids” (Bioorg Med Chem, 2009).
# Active and inactive are the calls of the source. No cut-off for these calls is given here.
# Experiments:
# MCF7 [1] = assay: Cytotoxicity against human MCF7 cells assessed as survival at 4 uM after 24 hrs by MTT assay; format: functional; conditions: MCF7, 24 h, read-out: Survival
# Summary of the method: (§1)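 Cells seeded at 2500 cells/well, incubated overnight, then exposed to agents at 4 µM for 24 h. Medium replaced with MTT dye, 2 h at 37 °C. Formazan dissolved in DMSO, absorbance read at 540 nm. Survival expressed as % of untreated control.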
# NCI-H1355 = assay: Cytotoxicity against human NCI-H1355 cells assessed as survival at 4 uM after 24 hrs by MTT assay; format: functional; conditions: NCI-H1355, 24 h, read-out: Survival; summary of the method: as §1
# A-375 = assay: Cytotoxicity against human A375 cells assessed as survival at 4 uM after 24 hrs by MTT assay; format: functional; conditions: A-375, 24 h, read-out: Survival; summary of the method: as §1
# [2] = Cell cycle arrest in human 293T cells assessed as accumulation at sub-G1 phase at 4 uM after 24 hrs using propidium iodide staining by FACS; format: functional, cell-based; conditions: HEK-293T
# Summary of the method: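 293T cells exposed to 4 µM agents for 24 h, harvested by trypsinization and fixed in 50% cold ethanol at −20 °C. Washed in PBS, then RNase A (100 µg/mL) for 20 min at 37 °C. DNA content of 10,000 events read by flow cytometry. Result is % of cells in the sub-G1 peak.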
# A2058 = assay: Cytotoxicity against human A2058 cells assessed as survival at 4 uM after 24 hrs by MTT assay; format: functional; conditions: A2058, 24 h, read-out: Survival; summary of the method: as §1
# [3] = Cytotoxicity against human 293T cells assessed as survival at 4 uM after 24 hrs by MTT assay; format: cell-based, HEK-293T; conditions: read-out: Survival; summary of the method: as §1
# HEK-293T [4] = assay: Induction of apoptosis in human 293T cells assessed as change in morphology at 4 uM after 24 hrs; format: functional, cell-based
# Summary of the method: (§2)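 293T cells (5×10⁵/well) were grown for one day, then treated for 24 h with 4 µM agent or graded concentrations. Morphology was photographed by phase-contrast microscopy at 200×.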
# HEK-293T [5] = assay: Induction of apoptosis in human 293T cells assessed as decrease in p53 protein expression at 4 uM after 24 hrs by Western blot analysis; format: functional, cell-based
# Summary of the method: (§3)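 293T cells were exposed for 24 h to graded concentrations (0, 1, 2 and 4 µM shown) or to 4 µM agent. Cell lysates were immunoblotted for caspase-3 (CPP32) and p53, with actin as the loading control. Primary antibody ran 2 h at room temperature or overnight at 4 °C, then HRP secondary 1 h at room temperature, with chemiluminescent detection.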
# HEK-293T [6] = assay: Induction of apoptosis in human 293T cells assessed as degradation of caspase 3 at 4 uM after 24 hrs by Western blot analysis; format: functional, cell-based; summary of the method: as §3
# HEK-293T [7] = assay: Induction of apoptosis in human 293T cells at 4 uM after 24 hrs using annexin V-FITC staining by FACS; format: functional
# Summary of the method: (§4)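 293T cells were treated for 24 h with 4 µM agent or graded concentrations, then harvested by trypsinization and centrifugation. Annexin V-FITC was added to 10⁶ cells per sample, with simultaneous PI staining. About 10,000 cells per group were analysed by flow cytometry, with annexin V⁺/PI⁻ scored as early apoptotic.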
# SW-620 = assay: Cytotoxicity against human SW620 cells after 24 hrs by MTT assay; format: functional; conditions: SW-620, 24 h
# RPMI-8226 = assay: Cytotoxicity against human RPMI8226 cells after 24 hrs by MTT assay; format: functional; conditions: RPMI-8226, 24 h
# HEK-293T [8] = assay: Induction of apoptosis in human 293T cells assessed as decrease in p53 protein expression at 1 uM after 24 hrs by Western blot analysis; format: functional, cell-based; summary of the method: as §3
# MOLT-4 = assay: Cytotoxicity against human MOLT4 cells after 24 hrs by MTT assay; format: functional; conditions: MOLT-4, 24 h
# RXF 393 = assay: Cytotoxicity against human RXF393 cells after 24 hrs by MTT assay; format: functional; conditions: RXF 393, 24 h
# HEK-293T [9] = assay: Induction of apoptosis in human 293T cells assessed as early apoptotic cells at 2 uM after 24 hrs using annexin V-FITC/propidium iodide staining by FACS; format: functional; summary of the method: as §4
# HEK-293T [10] = assay: Induction of apoptosis in human 293T cells assessed as degradation of caspase 3 after 24 hrs by Western blot analysis; format: functional, cell-based; summary of the method: as §3
# T47D = assay: Cytotoxicity against human T47D cells after 24 hrs by MTT assay; format: functional
# SK-MEL-2 = assay: Cytotoxicity against human SK-MEL-2 cells after 24 hrs by MTT assay; format: functional; conditions: SK-MEL-2, 24 h
# IGROV-1 = assay: Cytotoxicity against human IGROV1 cells after 24 hrs by MTT assay; format: functional; conditions: IGROV-1, 24 h
# HEK-293T [11] = assay: Induction of apoptosis in human 293T cells assessed as necrotic cells at 4 uM after 24 hrs using annexin V-FITC/propidium iodide staining by flow cytometry; format: functional; summary of the method: as §4
# OVCAR-8 = assay: Cytotoxicity against human OVCAR8 cells after 24 hrs by MTT assay; format: functional; conditions: OVCAR-8, 24 h
# HEK-293T [12] = assay: Induction of apoptosis in human 293T cells assessed as early apoptotic cells at 4 uM after 24 hrs using annexin V-FITC/propidium iodide staining by flow cytometry; format: functional; summary of the method: as §4
# CAKI-1 = assay: Cytotoxicity against human Caki1 cells after 24 hrs by MTT assay; format: functional; conditions: CAKI-1, 24 h
# HEK-293T [13] = assay: Induction of apoptosis in human 293T cells assessed as necrotic cells at 1 uM after 24 hrs using annexin V-FITC/propidium iodide staining by FACS; format: functional; summary of the method: as §4
# OVCAR-3 = assay: Cytotoxicity against human OVCAR-3 cells after 24 hrs by MTT assay; format: functional; conditions: OVCAR-3, 24 h
# HEK-293T [14] = assay: Induction of apoptosis in human 293T cells assessed as early apoptotic cells at 1 uM after 24 hrs using annexin V-FITC/propidium iodide staining by FACS; format: functional; summary of the method: as §4
# MDA-MB-435 = assay: Cytotoxicity against human MDA-MB-435 cells after 24 hrs by MTT assay; format: functional; conditions: MDA-MB-435, 24 h
# HEK-293T [15] = assay: Induction of apoptosis in human 293T cells assessed as DNA repair deficiency at > 2 uM; format: functional, cell-based; summary of the method: as §3
# HEK-293T [16] = assay: Induction of apoptosis in human 293T cells assessed as change in morphology after 24 hrs; format: functional, cell-based; summary of the method: as §2
# BT-549 = assay: Cytotoxicity against human BT549 cells after 24 hrs by MTT assay; format: functional; conditions: BT-549, 24 h
# CCRF-CEM = assay: Cytotoxicity against human CCRF-CEM cells after 24 hrs by MTT assay; format: functional
# MCF7 [17] = assay: Cytotoxicity against human MCF7 cells after 24 hrs by MTT assay; format: functional; conditions: MCF7, 24 h
# HEK-293T [18] = assay: Induction of apoptosis in human 293T cells assessed as necrotic cells at 2 uM after 24 hrs using annexin V-FITC/propidium iodide staining by FACS; format: functional; summary of the method: as §4
smiles,measurement,setting,value
COc1cc2c(cc1OCC#Cc1ccccc1C#Cc1ccccc1)N=C[C@@H]1CCCN1C2=O,viability at 4 µM,MCF7 [1],48.9%
same,viability at 4 µM,NCI-H1355,70.9%
same,viability at 4 µM,A-375,13.1%
same,Activity,[2],6.3%
same,viability at 4 µM,A2058,46.1%
same,"viability at 24 h, 4 µM",[3],48.9%
COc1cc2c(cc1OCCCCC#Cc1ccccc1C#Cc1ccccc1)N=C[C@@H]1CCCN1C2=O,viability at 4 µM,MCF7 [1],85.2%
same,viability at 4 µM,NCI-H1355,75.2%
same,viability at 4 µM,A-375,28.3%
same,Activity,[2],13.2%
same,viability at 4 µM,A2058,49.5%
same,"viability at 24 h, 4 µM",[3],19.2%
COc1cc2c(cc1OC/C=C/COCCC#Cc1ccccc1C#Cc1ccccc1)N=C[C@@H]1CCCN1C2=O,viability at 4 µM,MCF7 [1],59.2%
same,viability at 4 µM,NCI-H1355,85.2%
same,viability at 4 µM,A-375,33.4%
same,Activity,[2],13.6%
same,viability at 4 µM,A2058,46.2%
same,"viability at 24 h, 4 µM",[3],35.2%
COc1cc2c(cc1OC/C=C\COCC#Cc1ccccc1C#Cc1ccccc1)N=C[C@@H]1CCCN1C2=O,viability at 4 µM,MCF7 [1],44%
same,viability at 4 µM,NCI-H1355,44%
same,viability at 4 µM,A-375,33.9%
same,Activity,[2],15.6%
same,viability at 4 µM,A2058,39.1%
same,"viability at 24 h, 4 µM",[3],44%
COc1cc2c(cc1O)N=C[C@@H]1CCCN1C2=O,viability at 4 µM,MCF7 [1],72.3%
same,viability at 4 µM,NCI-H1355,73.9%
same,viability at 4 µM,A-375,50.2%
same,Activity,[2],10%
same,viability at 4 µM,A2058,63.4%
same,"viability at 24 h, 4 µM",[3],68.9%
COc1cc2c(cc1OCCCCCCNC(=O)c1cc3ccccc3[nH]1)N=C[C@@H]1CCCN1C2=O,Activity,HEK-293T [4],Active
same,Activity,HEK-293T [5],Active
same,Activity,HEK-293T [6],Active
same,Activity,HEK-293T [7],19.4%
COc1cc2c(cc1OCC=CCOCCC#Cc1ccccc1C#Cc1ccccc1)N=C[C@@H]1CCCN1C2=O,viability at 4 µM,MCF7 [1],83.8%
same,viability at 4 µM,NCI-H1355,71%
same,viability at 4 µM,A-375,85.7%
same,Activity,[2],13.3%
same,viability at 4 µM,A2058,84.5%
same,"viability at 24 h, 4 µM",[3],60.7%
COc1cc2c(cc1OCCCC#Cc1ccccc1C#Cc1ccccc1)N=C[C@@H]1CCCN1C2=O,viability at 4 µM,MCF7 [1],49.7%
same,GI50,SW-620,478 nM
same,GI50,RPMI-8226,285 nM
same,Activity,HEK-293T [8],inactive
same,GI50,MOLT-4,648 nM
same,Activity,HEK-293T [5],Active
same,GI50,RXF 393,686 nM
same,Activity,HEK-293T [6],Active
same,Activity,HEK-293T [9],2.2%
same,viability at 4 µM,NCI-H1355,87.7%
same,Activity,HEK-293T [10],Dose-dependent effect
same,GI50,T47D,779 nM
same,GI50,SK-MEL-2,924 nM
same,viability at 4 µM,A-375,22.3%
same,GI50,IGROV-1,549 nM
same,Activity,[2],14.5%
same,Activity,HEK-293T [11],17.4%
same,GI50,OVCAR-8,394 nM
same,Activity,HEK-293T [12],1.5%
same,GI50,CAKI-1,485 nM
same,Activity,HEK-293T [13],13.7%
same,GI50,OVCAR-3,520 nM
same,Activity,HEK-293T [14],2.1%
same,GI50,MDA-MB-435,468 nM
same,viability at 4 µM,A2058,47.2%
same,Activity,HEK-293T [15],Active
same,Activity,HEK-293T [16],Dose-dependent effect
same,Activity,HEK-293T [7],25.4%
same,GI50,BT-549,641 nM
same,GI50,CCRF-CEM,422 nM
same,"viability at 24 h, 4 µM",[3],28.7%
same,GI50,MCF7 [17],305 nM
same,Activity,HEK-293T [18],14.5%
COc1cc2c(cc1OC/C=C/COCC#Cc1ccccc1C#Cc1ccccc1)N=C[C@@H]1CCCN1C2=O,viability at 4 µM,MCF7 [1],70.4%
same,viability at 4 µM,NCI-H1355,67.4%
same,viability at 4 µM,A-375,42.9%
same,Activity,[2],13.9%
same,viability at 4 µM,A2058,43%
same,"viability at 24 h, 4 µM",[3],48.4%
